PGC1a Ac signal: compounds raising PGC1a acetylation signal, primary screen, PGC1a modulator project, cell-based, U2OS, AlphaScreen, signal-increasing mode | activation, % at 15.6 µM | overnight | AID 651723, 2012 | actives 0.21% (n = 350,000);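 active = every replicate reaching activation of at least 50%, whatever the mean replicate activation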;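 note: hits raise the AlphaScreen acetylation signal above neutral controls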
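System: Flag-PGC1a/GCN5 U2OS cells | Quantity: 7000 cells/well | Times: Overnight compound treatment, 37 °C | Measured by: AlphaScreen proximity luminescence, anti-acetyl-lysine antibody | Dosing: One concentration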
Each line names hits and unclear results; the compound was inactive in the other large screens. The sample as a whole holds a higher share of hits than the screen did.

N#Cc1c(-c2cccc(Br)c2)cc(-c2ccco2)[nH]c1=O	none
Cc1ccc(S(=O)(=O)N2CCN(C(=O)N3CCOCC3)CC2)cc1C	none
Cc1ccc(O)c(C(=O)c2cnc3c(c2)CN(CCC(C)C)C(=O)N3)c1	PGC1a Ac signal 69.8
COC1=CC(=O)C=C(OC)C1=O	PGC1a Ac signal 107
O=C1C2C3C=CC(C4CC34)C2C(=O)N1/N=C/c1c[nH]c2ccccc12 (configuration not stated)	none
CCOC(=O)C(=Cc1ccc(OCc2ccc([N+](=O)[O-])cc2)c(OC)c1)C(=O)OCC	none
CCN(CC)c1ccc(NC(=O)c2cc(OC)cc(OC)c2)c(C)c1	PGC1a Ac signal 98.6
O=C(Nc1ccccc1Cl)c1ccc([N+](=O)[O-])o1	PGC1a Ac signal 65.8
O=C(NC(Nc1cc(C(F)(F)F)ccc1Cl)C(=O)c1ccccc1)c1ccccc1 (configuration not stated)	PGC1a Ac signal 99.8
COc1cccc(-n2nnnc2S(C)(=O)=O)c1	PGC1a Ac signal 200.4
Nc1ccc(N2CCCCC2)cc1N1CCCCC1	PGC1a Ac signal 53.6
Cc1ccccc1NC(=O)CC1c2ccccc2CC(C)(C)N1C (configuration not stated)	none
CCCCN(C(=O)CCC(=O)Nc1cc(C)on1)C(C(=O)NC1CCCC1)c1ccc(OC)cc1 (configuration not stated)	none
Cc1ccccc1-c1nc(SCc2ccccn2)c2c(=O)n(C)c(=O)n(C)c2n1	none
C[C@H]1CN([C@@H](C)CO)S(=O)(=O)c2ccc(-c3cncnc3)cc2O[C@H]1CN(C)C(=O)CN(C)C	none
CCOc1ccc(NS(=O)(=O)c2ccc3c(c2)oc(=O)n3C)cc1	none
C[C@H]1CN([C@@H](C)CO)S(=O)(=O)c2ccc(C3=CCCC3)cc2O[C@@H]1CN(C)C	none
CCOc1ccccc1NC(=O)c1ccc2ccccc2c1	none
CCC(=O)N(C)C[C@@H]1Oc2ncc(C#CCc3ccccc3)cc2C(=O)N([C@H](C)CO)C[C@@H]1C	none
C[C@H](CO)N1C[C@H](C)[C@H](CN(C)Cc2ccc(Oc3ccccc3)cc2)Oc2c(NC(=O)Nc3ccc4c(c3)OCO4)cccc2C1=O	none
COc1ccc2c3c([nH]c2c1)[C@H](CO)N(C(=O)c1ccncc1)CC31CN(C(=O)c2ccncc2)C1	none
O=S(=O)(c1ccc2[nH]ccc2c1)N1CCCCCC1	none
CCCCCC(=O)N/N=C/c1ccc([N+](=O)[O-])o1	PGC1a Ac signal 105
Cc1noc(C)c1NC(=O)N(C)C[C@@H]1OCCCC[C@@H](C)Oc2ccc(N(C)C)cc2C(=O)N([C@@H](C)CO)C[C@H]1C	none
CC1=C(C(=O)OCc2ccc3c(c2)OCO3)C(c2ccccc2)NC(=O)N1 (configuration not stated)	none
Cc1cccc(C)c1NC(=O)C(NC(=O)c1ccccn1)c1ccc([N+](=O)[O-])cc1 (configuration not stated)	none
C[C@@H]1CN([C@H](C)CO)C(=O)CCCn2cc(nn2)CO[C@@H]1CN(C)C(=O)Nc1cccc2ccccc12	none
COc1ccc(-c2cnc3c(c2)C(=O)N([C@H](C)CO)C[C@@H](C)[C@H](CN(C)C(=O)C2CCC2)O3)cc1	none
CO[C@@H]1CN(C)C(=O)c2cc(NC(=O)c3ccc4c(c3)OCO4)ccc2OC[C@@H](C)N(CC2CC2)C[C@H]1C	none
CC/C(=C(\c1ccc(O)cc1)c1ccc(OCCN(C)C)cc1)c1ccccc1	PGC1a Ac signal 63
COc1ccc(Cn2nnnc2C(C(C)C)N(Cc2ccco2)Cc2cccs2)cc1 (configuration not stated)	PGC1a Ac signal 56.4
COCCn1c(SC(C)C(=O)Nc2ncc(Cl)cc2Cl)nc2ccccc21 (configuration not stated)	none
CCCCn1nc(NC(=O)c2cccs2)c2cc3ccccc3nc21	none
CCOc1ccc2c(c1)C(C)=CC(C)(C)N2S(=O)(=O)c1ccc(C)cc1	PGC1a Ac signal 64
Cc1cccc(OC2(c3ccccc3)OC(=O)c3ccccc32)c1C (configuration not stated)	PGC1a Ac signal 91
O=C(C[C@H]1CC[C@@H](NS(=O)(=O)c2ccc(F)cc2)[C@H](CO)O1)N1CCN(c2ccccc2)CC1	none
CC(C)c1ccc(NC(=O)CSc2nc3ccsc3c(=O)n2Cc2ccc(C(=O)O)cc2)cc1	none
NC(=O)c1ccc(NC(=O)C#Cc2ccccc2)cc1	PGC1a Ac signal 203
CCC(C)(C)n1nnnc1CN(Cc1ccc(Cl)cc1)Cc1ccco1	PGC1a Ac signal 81.8
CCC(=O)N1CCN(c2ccc(Cl)cc2NC(=O)c2ccc([N+](=O)[O-])o2)CC1	PGC1a Ac signal 61.7
COc1ccccc1OCCn1c(C(C)O)nc2ccccc21 (configuration not stated)	PGC1a Ac signal 57
CC(=O)N(c1ccccc1)c1nnc(-c2cnc(C)cn2)s1	none
COc1ccc(/C=N/NC(=O)c2ccn[nH]2)cc1CN1CCOCC1	none
Cn1nnnc1Sc1ncnc2scc(-c3ccc[nH]3)c12	PGC1a Ac signal 91
COc1ccc(-c2ccc(/C=N/NC(=O)Cc3nnc(N)s3)o2)cc1Cl	none
C[C@H](CO)N1C[C@H](C)[C@@H](CN(C)C(=O)CCN2CCCCC2)Oc2ncc(C#Cc3ccccn3)cc2C1=O	none
CCOC(=O)c1ccc(NC(=O)Nc2ccc(F)cc2)cc1	none
